Laboratory results from ChEMBL document CHEMBL2311271 (Eur J Med Chem, 2013).

How the values were obtained:
Type in all cases: functional, cell-based
CWR22R = test: Cytotoxicity against human 22Rv1 cells by MTT assay
Procedure, shortened: (§1)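 Cells grown in RPMI-1640 with 10% fetal calf serum plus penicillin and streptomycin, 37 °C, 5% CO₂. Compounds in DMSO, final ≤2% (v/v), tested in 96-well cultures with MTT staining. IC₅₀ = concentration cutting optical density 50% versus untreated cells; three replicate wells per point; mean of three independent determinations.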

769-P = test: Cytotoxicity against human 769-P cells by MTT assay; procedure, shortened: as §1
A-375 = test: Cytotoxicity against human A375 cells by MTT assay; procedure, shortened: as §1
HT-29 = test: Cytotoxicity against human HT-29 cells by MTT assay; procedure, shortened: as §1
OS-RC-2 = test: Cytotoxicity against human OS-RC2 cells by MTT assay; procedure, shortened: as §1
[1] = Cytotoxicity against human Blu-87 cells by MTT assay; procedure, shortened: as §1
786-0 = test: Cytotoxicity against human 786-0 cells by MTT assay; procedure, shortened: as §1
U-251 = test: Cytotoxicity against human U251 cells by MTT assay; procedure, shortened: as §1
A549 = test: Cytotoxicity against human A549 cells by MTT assay; procedure, shortened: as §1
KB = test: Cytotoxicity against human KB cells by MTT assay; procedure, shortened: as §1
SCaBER = test: Cytotoxicity against human SCaBER cells by MTT assay; procedure, shortened: as §1
BGC-823 = test: Cytotoxicity against human BGC823 cells by MTT assay; procedure, shortened: as §1
HepG2 = test: Cytotoxicity against human HepG2 cells by MTT assay; procedure, shortened: as §1
HeLa = test: Cytotoxicity against human HeLa cells by MTT assay; procedure, shortened: as §1
Bel-7402 = test: Cytotoxicity against human Bel7402 cells by MTT assay; procedure, shortened: as §1
MCF7 = test: Cytotoxicity against human MCF7 cells by MTT assay; procedure, shortened: as §1

Row | SMILES | IC50 (CWR22R) | IC50 (769-P) | IC50 (A-375) | IC50 (HT-29) | IC50 (OS-RC-2) | IC50 [1] | IC50 (786-0) | IC50 (U-251) | IC50 (A549) | IC50 (KB) | IC50 (SCaBER) | IC50 (BGC-823) | IC50 (HepG2) | IC50 (HeLa) | IC50 (Bel-7402) | IC50 (MCF7)
1 | CCCCOc1ccc2c3cc[n+](Cc4ccccc4)c(C)c3n(CC(C)C)c2c1 | < 1.6 µM | 2.3 µM | 2.1 µM | 4 µM | 5.8 µM | 8.9 µM | 2.4 µM | 1.8 µM | 2.2 µM | 6 µM | 9.7 µM |  |  |  |  | 
2 | CCCCCCCCOc1ccc2c3cc[n+](Cc4ccccc4)c(C)c3n(CCCc3ccccc3)c2c1 | < 1.5 µM | 1.8 µM | < 1.5 µM | 3.4 µM | 1.7 µM | 1.9 µM | < 1.5 µM | 2.9 µM | 1.6 µM | < 1.5 µM | 6.1 µM |  |  |  |  | 
3 | CCCCn1c2cc(OCC(C)C)ccc2c2ccnc(C)c21 |  | 4 µM | 18.4 µM | 20.1 µM | 30.5 µM | 17.4 µM | 14.4 µM | 32.3 µM | 30 µM | 19.4 µM | 15.9 µM | 23.4 µM | 15.3 µM | 40.7 µM | 25.6 µM | 21.6 µM
4 | CCCCn1c2cc(OC(CC)CC)ccc2c2ccnc(C)c21 |  | 22.2 µM | 18.8 µM | 25.1 µM | 26.9 µM | 16 µM | 13.4 µM | 25.1 µM | 21 µM | 19.8 µM | 43.8 µM | 16.7 µM | 15.6 µM | 28.2 µM | 21.5 µM | 5.4 µM
5 | CCCCn1c2cc(OCCCc3ccccc3)ccc2c2ccnc(C)c21 | 40.5 µM | 21.3 µM | 21.5 µM | 51.2 µM |  | 26.9 µM | 12.9 µM | 29.9 µM | 28.1 µM | 41.6 µM | 20.3 µM | 13.8 µM | 15.6 µM | 24.7 µM | > 100 µM | 16 µM
6 | CCCCOc1ccc2c3cc[n+](Cc4ccccc4)c(C)c3n(CC)c2c1 |  | 4.6 µM | 6.9 µM | 6.4 µM | 8.8 µM | 22.9 µM | 7.8 µM | 14.2 µM | 13 µM | < 1.7 µM | 21.8 µM | 10.9 µM | 10 µM | 2.4 µM | 2.9 µM | 5.9 µM
7 | CCn1c2cc(OCc3ccccc3)ccc2c2cc[n+](Cc3ccccc3)c(C)c21 |  | 8.9 µM | 12.3 µM | 10.9 µM | 15.9 µM | 22.1 µM | 15.4 µM | 16.2 µM | 19.6 µM | 8.7 µM | 46.3 µM | 66.1 µM | 49.9 µM | 56.3 µM | 3.6 µM | 67.6 µM
8 | CCCCn1c2cc(OCC(C)C)ccc2c2cc[n+](Cc3ccccc3)c(C)c21 | 6.7 µM | 4.6 µM | 4.2 µM | 3.1 µM | 3.2 µM | 12.3 µM | 2.5 µM | 12.1 µM | 3.8 µM | 2 µM | 18.2 µM | 4.6 µM | 4.2 µM | 3.9 µM | 2.7 µM | 10.4 µM
9 | CCCCCCCCOc1ccc2c3cc[n+](Cc4ccccc4)c(C)c3n(CCCC)c2c1 | 2.9 µM | < 1.5 µM | < 1.5 µM | 3.2 µM | < 1.5 µM | 2 µM | < 1.5 µM | 2 µM | < 1.5 µM | < 1.5 µM | 4.6 µM | 3.7 µM | 2.7 µM | 4 µM | 0.86 µM | 4.1 µM
10 | CCCCn1c2cc(OCc3ccccc3)ccc2c2cc[n+](Cc3ccccc3)c(C)c21 | 2.1 µM | 20 µM | 4 µM | 3.7 µM | 3.6 µM | 4.6 µM | < 1.5 µM | 5.5 µM | 4.4 µM | 4 µM | 8.5 µM | 21.4 µM | 2.7 µM | 2.2 µM | 3.6 µM | 15.7 µM
11 | Cc1c2c(cc[n+]1Cc1ccccc1)c1ccc(OCC(C)C)cc1n2CC(C)C | 2.6 µM | < 1.5 µM | 3.9 µM | 4.2 µM | 8.3 µM | 5.2 µM | 3.4 µM | 4.5 µM | 4.3 µM | < 1.5 µM | 12.8 µM | 5.4 µM | 5.7 µM | 2.1 µM | 4.3 µM | 2.9 µM
12 | CCCCCCCCCCOc1ccc2c3cc[n+](Cc4ccccc4)c(C)c3n(CC(C)C)c2c1 | < 1.5 µM | < 1.5 µM | < 1.5 µM | 1.7 µM | 4 µM | 3.2 µM | 1.9 µM | 1.5 µM | < 1.5 µM | < 1.5 µM | 7.8 µM | 2 µM | 2.4 µM | 1.6 µM | 5.8 µM | 1.8 µM
13 | Cc1c2c(cc[n+]1Cc1ccccc1)c1ccc(OCCCc3ccccc3)cc1n2CC(C)C | 2.8 µM | 3.7 µM | < 1.5 µM | 4.9 µM | 3.5 µM | 3.8 µM | 2.3 µM | 2.5 µM | < 1.5 µM | < 1.5 µM | 3.6 µM | 2.5 µM | 4 µM | 1.4 µM | 1.3 µM | 9.2 µM
14 | CCCCOc1ccc2c3cc[n+](Cc4ccccc4)c(C)c3n(CCCc3ccccc3)c2c1 | 3.4 µM | 2.9 µM | 1.5 µM | 3.4 µM | 6.8 µM | 4.4 µM | 2.6 µM | 3.7 µM | < 1.5 µM | < 1.5 µM | 4.7 µM | 4.1 µM | 4.1 µM | 3.9 µM | 2.5 µM | 3.8 µM
